# Results published in ChEMBL document CHEMBL2331490, “Synthesis and in vitro evaluation of new derivatives of 2-substituted-6-fluorobenzo[d]thiazoles as cholinesterase inhibitors” (Bioorg Med Chem, 2013).
# Legend:
# [1] = Lipophilicity, log k of the compound by HPLC analysis; format: physicochemical
# Outline: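 Mobile phase MeOH/water 70:30, 1.0 mL/min, column at 45 °C, samples at 10 °C, photodiode array detection. log k calculated from k.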
# [2] = Lipophilicity, log P of the compound calculated using ChemOffice software
# [3] = target: Cholinesterase (Equus caballus, UniProt P81908); assay: Inhibition of equine BChE using after 10 mins by Ellman's method
# Chain of Cholinesterase (P81908 whole entry): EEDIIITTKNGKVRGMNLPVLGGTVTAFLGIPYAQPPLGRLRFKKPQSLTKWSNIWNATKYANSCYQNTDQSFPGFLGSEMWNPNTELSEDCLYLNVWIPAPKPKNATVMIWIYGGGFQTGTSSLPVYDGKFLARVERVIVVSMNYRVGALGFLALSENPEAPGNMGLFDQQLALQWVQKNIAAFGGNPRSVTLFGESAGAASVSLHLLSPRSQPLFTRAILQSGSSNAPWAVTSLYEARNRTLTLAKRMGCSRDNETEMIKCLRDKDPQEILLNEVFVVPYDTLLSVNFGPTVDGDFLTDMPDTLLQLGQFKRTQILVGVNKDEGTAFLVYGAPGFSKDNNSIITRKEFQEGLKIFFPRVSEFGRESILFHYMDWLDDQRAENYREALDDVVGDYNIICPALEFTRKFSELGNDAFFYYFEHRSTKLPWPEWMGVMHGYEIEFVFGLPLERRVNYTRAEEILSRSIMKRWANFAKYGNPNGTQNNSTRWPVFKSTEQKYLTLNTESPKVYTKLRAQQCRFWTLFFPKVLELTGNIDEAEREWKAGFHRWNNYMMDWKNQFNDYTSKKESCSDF
# Outline: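 BChE from equine serum, diluted in phosphate buffer (0.1 M, pH 8). Catalytic activity in the final mixture was 0.14 U/mL. Enzyme was preincubated with compound (dioxane stock diluted in water) for 5 min at 25 °C. Then 0.5 mM DTNB and 0.25 mM acetylthiocholine were added, incubated 10 min at 25 °C, and absorbance read at 412 nm. IC50 taken from %inhibition versus concentration, 3 replicates.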
# [4] = target: Acetylcholinesterase (Electrophorus electricus, UniProt O42275); assay: Inhibition of Electrophorus electricus AChE using acetylthiocholine as substrate after 10 mins by Ellman's method
# Chain of Acetylcholinesterase (O42275 whole entry): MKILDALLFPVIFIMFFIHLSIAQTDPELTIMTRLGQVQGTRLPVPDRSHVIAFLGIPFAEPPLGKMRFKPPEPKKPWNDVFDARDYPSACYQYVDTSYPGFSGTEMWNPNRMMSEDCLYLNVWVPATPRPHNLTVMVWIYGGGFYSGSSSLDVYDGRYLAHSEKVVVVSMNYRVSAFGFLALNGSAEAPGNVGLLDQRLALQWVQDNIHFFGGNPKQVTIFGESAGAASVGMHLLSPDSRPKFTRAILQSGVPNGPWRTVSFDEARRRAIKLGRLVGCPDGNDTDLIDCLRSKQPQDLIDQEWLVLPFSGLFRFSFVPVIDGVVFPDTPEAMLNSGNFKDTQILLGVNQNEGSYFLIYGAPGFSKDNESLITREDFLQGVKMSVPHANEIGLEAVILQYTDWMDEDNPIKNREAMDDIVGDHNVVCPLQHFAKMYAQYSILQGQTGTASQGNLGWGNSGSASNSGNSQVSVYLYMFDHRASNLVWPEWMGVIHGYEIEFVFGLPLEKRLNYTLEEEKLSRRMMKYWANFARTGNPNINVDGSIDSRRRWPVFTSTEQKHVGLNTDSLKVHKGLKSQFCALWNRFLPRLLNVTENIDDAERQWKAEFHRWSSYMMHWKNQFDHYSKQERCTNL
# [5] = test system: MCF7; assay: Growth inhibition of human MCF7 cells at 0.01 to 100 umol/l measured immediately by xCelligence RTCA SP assay; format: cell-based
# Outline: (§1)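 MCF7 (p37) grown in DMEM with 10% FCS, penicillin-streptomycin and 0.01 mg/mL insulin. Seeded at 75.000 cells/well on impedance E-plates and monitored hourly as cell index. Treated in log phase with compounds in DMSO, 0.01–2500 µmol/L, in triplicate. CI normalized to the last point before addition. Vehicle control 0.1% DMSO; 10% DMSO as 0% viability. IC50 taken at 24 h.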
# [6] = test system: HepG2; assay: Growth inhibition of human HepG2 cells at >10 umol/l after 24 hrs by MTS assay; format: cell-based; conditions: hepg2, 24 h
# Outline: (§2)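 HepG2 (p13) grown in MEM with 10% FBS, L-glutamine and non-essential amino acids at 37 °C, 5% CO2. Seeded at 10,000 cells/well and treated next day with compounds in DMSO, 12 concentrations (0.001–5000 or 0.001–2500 µmol/L), in triplicate. Controls were untreated cells, 10% DMSO (0% viability), no cells and vehicle. After 24 h, MTS reagent was added for 3.5 h at 37 °C and A490 was read. IC50 from curve fit.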
# [7] = test system: MCF7; assay: Growth inhibition of human MCF7 cells at 1000 umol/l measured immediately by xCelligence RTCA SP assay; format: cell-based; conditions: mcf7, 1000 µM; outline: as §1
# [8] = test system: HepG2; assay: Cytotoxicity against human HepG2 cells after 24 hrs by MTS assay; format: cell-based; conditions: HepG2, 24 h; outline: as §2
# [9] = test system: MCF7; assay: Cytotoxicity against human MCF7 cells after 24 hrs by xCelligence RTCA SP assay; format: cell-based; conditions: MCF7, 24 h; outline: as §1
# [10] = test system: MCF7; assay: Growth inhibition of human MCF7 cells at 2500 umol/l measured immediately by xCelligence RTCA SP assay; format: cell-based; conditions: mcf7, 2500 µM; outline: as §1
# [11] = test system: HepG2; assay: Growth inhibition of human HepG2 cells at >1000 umol/l after 24 hrs by MTS assay; format: cell-based; conditions: hepg2, 24 h; outline: as §2
# [12] = test system: MCF7; assay: Growth inhibition of human MCF7 cells at 2500 umol/l measured after 24 hrs by xCelligence RTCA SP assay; format: cell-based; conditions: mcf7, 24 h, 2500 µM; outline: as §1
# [13] = test system: MCF7; assay: Growth inhibition of human MCF7 cells at 1000 umol/l measured after 24 hrs by xCelligence RTCA SP assay; format: cell-based; conditions: mcf7, 24 h, 1000 µM; outline: as §1
# [14] = test system: HepG2; assay: Growth inhibition of human HepG2 cells at <1000 umol/l after 24 hrs by MTS assay; format: cell-based; conditions: hepg2, 24 h; outline: as §2
# [15] = test system: HepG2; assay: Growth inhibition of human HepG2 cells at >100 umol/l after 24 hrs by MTS assay; format: cell-based; conditions: hepg2, 24 h; outline: as §2
# [16] = test system: HepG2; assay: Growth inhibition of human HepG2 cells at <100 umol/l after 24 hrs by MTS assay; format: cell-based; conditions: hepg2, 24 h; outline: as §2
Compound,log K [1],logP [2],IC50 [3] [µM],IC50 [4] [µM],other results
CC(C)[C@H](NC(=O)OCC(Cl)(Cl)Cl)C(=O)N[C@H](C)c1nc2ccc(F)cc2s1,0.8043,4.89,26.6,30.3,
CC(C)[C@H](NC(=O)OCC(F)(F)F)C(=O)N[C@H](C)c1nc2ccc(F)cc2s1,0.5643,4.15,72,49.4,
CC(C)[C@H](NC(=O)OCC(F)(F)C(F)F)C(=O)N[C@H](C)c1nc2ccc(F)cc2s1,0.5237,4.09,33.8,29,
CC(C)[C@H](NC(=O)OCC(F)(F)C(F)(F)C(F)(F)F)C(=O)N[C@H](C)c1nc2ccc(F)cc2s1,0.9218,5.35,83.2,85.5,
CCC[C@H](NC(=O)OC)C(=O)N[C@H](C)c1nc2ccc(F)cc2s1,0.4166,3.19,20.4,48.8,
CCC[C@H](NC(=O)OCC)C(=O)N[C@H](C)c1nc2ccc(F)cc2s1,0.4873,3.52,14.1,34.8,
CCCOC(=O)N[C@@H](CCC)C(=O)N[C@H](C)c1nc2ccc(F)cc2s1,0.5873,4.01,19.3,28.5,
CCC[C@H](NC(=O)OC(C)C)C(=O)N[C@H](C)c1nc2ccc(F)cc2s1,0.5752,3.84,32.2,21.3,growth inhibition (GI) [5]: Non-toxic; growth inhibition (GI) [6]: Toxic; growth inhibition (GI) [7]: Toxic; IC50 [8]: 273 µM; IC50 [9]: 1.21 mM; growth inhibition (GI) [10]: Toxic
CCCCOC(=O)N[C@@H](CCC)C(=O)N[C@H](C)c1nc2ccc(F)cc2s1,0.7231,4.43,19.6,28,
CCC[C@H](NC(=O)OCC(C)C)C(=O)N[C@H](C)c1nc2ccc(F)cc2s1,0.7063,4.41,26.1,20.2,growth inhibition (GI) [5]: Non-toxic; growth inhibition (GI) [6]: Toxic; growth inhibition (GI) [7]: Toxic; IC50 [8]: 275 µM; IC50 [9]: 0.612 mM; growth inhibition (GI) [10]: Toxic
CCC[C@H](NC(=O)OCCCl)C(=O)N[C@H](C)c1nc2ccc(F)cc2s1,0.514,3.9,54.1,35.4,
CCC[C@H](NC(=O)OCC(Cl)(Cl)Cl)C(=O)N[C@H](C)c1nc2ccc(F)cc2s1,0.8297,4.91,62.7,28.6,
CCC[C@H](NC(=O)OCC(F)(F)F)C(=O)N[C@H](C)c1nc2ccc(F)cc2s1,0.5825,4.16,59,29.3,
CCC[C@H](NC(=O)OCC(F)(F)C(F)F)C(=O)N[C@H](C)c1nc2ccc(F)cc2s1,0.5415,4.11,43.9,30.7,
CCC[C@H](NC(=O)OCC(F)(F)C(F)(F)C(F)(F)F)C(=O)N[C@H](C)c1nc2ccc(F)cc2s1,0.9463,5.37,59.8,46,
COC(=O)N[C@H](C(=O)N[C@H](C)c1nc2ccc(F)cc2s1)C(C)C,0.4113,3.17,32,91.2,
CCOC(=O)N[C@H](C(=O)N[C@H](C)c1nc2ccc(F)cc2s1)C(C)C,0.4834,3.51,35.6,153,growth inhibition (GI) [11]: Toxic; growth inhibition (GI) [12]: Non-toxic; growth inhibition (GI) [5]: Non-toxic; growth inhibition (GI) [7]: Toxic; IC50 [8]: > 5000 µM; IC50 [9]: > 4.39 mM; growth inhibition (GI) [13]: Non-toxic; growth inhibition (GI) [10]: Toxic; growth inhibition (GI) [14]: Non-toxic
CCCOC(=O)N[C@H](C(=O)N[C@H](C)c1nc2ccc(F)cc2s1)C(C)C,0.5851,3.99,70.4,109,growth inhibition (GI) [15]: Toxic; growth inhibition (GI) [16]: Non-toxic; growth inhibition (GI) [5]: Non-toxic; growth inhibition (GI) [7]: Toxic; IC50 [8]: 1730 µM; IC50 [9]: 4.39 mM; growth inhibition (GI) [13]: Non-toxic; growth inhibition (GI) [10]: Toxic
CCCCOC(=O)N[C@H](C(=O)N[C@H](C)c1nc2ccc(F)cc2s1)C(C)C,0.7135,4.41,62.5,68.1,
CC(C)COC(=O)N[C@H](C(=O)N[C@H](C)c1nc2ccc(F)cc2s1)C(C)C,0.7041,4.39,41.1,49.3,
CC(C)[C@H](NC(=O)OCCCl)C(=O)N[C@H](C)c1nc2ccc(F)cc2s1,0.5014,3.88,54.2,47.5,
CC(C)[C@H](NC(=O)OCCBr)C(=O)N[C@H](C)c1nc2ccc(F)cc2s1,0.5418,4,,47.2,
CC(C)OC(=O)N[C@H](C(=O)N[C@H](C)c1nc2ccc(F)cc2s1)C(C)C [BENTHIAVALICARB-ISOPROPYL],0.5725,3.82,41.1,95,
COc1ccc2c3c1O[C@H]1C[C@@H](O)C=C[C@@]31CCN(C)C2 [GALANTAMINE],,1.41,,,
CCN(C)C(=O)Oc1cccc([C@H](C)N(C)C)c1 [RIVASTIGMINE],,2.36,,,
